According to ChEMBL document CHEMBL1155590, “Two novel cytotoxic benzofuran derivatives from Brazilian propolis” (2000):
≈ marks a conversion by molar mass, not a printed value.

Tests used:
Format in all cases: functional
HT-1080 = experiment: Cytotoxicity against human HT1080 cells by MTT assay; conditions: for EC50: read-out: ED50 (the source's name)
Summary of the method: (§1)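 MTT viability read-out, run by a previously described method. Cells were highly liver-metastatic murine colon 26-L5 carcinoma and human HT-1080 fibrosarcoma.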

Mus musculus = organism: Mus musculus; experiment: (§2) Cytotoxicity against mouse 26-L5 cells by MTT assay; summary of the method: as §1
[1] = as §2; conditions: read-out: ED50 (the source's name); summary of the method: as §1

| Compound | Activity (HT-1080) | Activity (Mus musculus) | EC50 (HT-1080) [µg/mL] | EC50 [1] [µg/mL] |
| --- | --- | --- | --- | --- |
| C=C(C)C1Cc2cc(/C=C/C(=O)O)cc(CC=C(C)C)c2O1 (configuration not stated) | Not toxic | Not toxic |  |  |
| COc1ccc(-c2oc3cc(O)c(OC)c(O)c3c(=O)c2O)cc1 [BETULETOL] |  |  | < 8 | < 8 |
| COc1ccc(-c2oc3cc(O)cc(O)c3c(=O)c2OC)cc1 [ERMANIN] |  |  | < 8 | < 8 |
| COc1ccc(-c2oc3cc(O)cc(O)c3c(=O)c2O)cc1 [KAEMPFERIDE] |  |  | < 8 | < 8 |
| COc1cc([C@@H]2OC=C(c3cc4cc(O)c(C(C)=O)cc4o3)C[C@H]2COC(C)=O)ccc1O [PROPOLIS-BENZOFURAN A] |  |  | 13.9 (≈ 30.7 µM) | 12.4 (≈ 27.4 µM) |
| COc1cc([C@@H]2c3c(oc4cc(C(C)=O)c(O)cc34)C(=O)C[C@H]2COC(C)=O)ccc1O [PROPOLIS-BENZOFURAN B] |  |  | 43.2 (≈ 98.5 µM) | 13.7 (≈ 31.2 µM) |
